Assay results from ChEMBL document CHEMBL2086287, “An efficient one-pot synthesis and photoinduced DNA cleavage studies of 2-chloro-3-(5-aryl-4,5-dihydroisoxazol-3-yl)quinolines” (Bioorg Med Chem Lett, 2012).

Assays:
Nucleic Acid [1] = assay: Induction of Escherichia coli pUC19 DNA cleavage assessed as conversion of supercoiled DNA to nicked form of DNA at 40 uM […] by ethidium bromide staining; assay type: nucleic-acid assay
Procedure, shortened: (§1)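 pUC-19 plasmid DNA photolysed at 365 nm for 2 h in 1:9 DMSO:Tris buffer ([…], pH 7.2) with test compound at 40–80 μM, 37 °C. A control lane without compound and dark-incubated samples were run alongside. Cleavage read by gel separation as the percentage of supercoiled (Form I) DNA converted to nicked (Form II) and linear (Form III) forms.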

Nucleic Acid [2] = assay: Induction of Escherichia coli pUC19 DNA cleavage assessed as conversion of supercoiled DNA to nicked form of DNA at 60 uM treated after 2 hrs before UV-vis irradiation measured after 1 hr by ethidium bromide staining; assay type: nucleic-acid assay; procedure, shortened: as §1
Nucleic Acid [3] = assay: Induction of Escherichia coli pUC19 DNA cleavage assessed as conversion of supercoiled form of DNA to nicked and linear form of DNA at 80 uM treated after 2 hrs before UV-vis irradiation measured after 1 hr by ethidium bromide staining

Structure (SMILES)	Activity (Nucleic Acid [1])	Activity (Nucleic Acid [2])	Activity (Nucleic Acid [3])
Clc1ccc(C2=NOC(c3cc4ccccc4nc3Cl)C2)cc1 (stereo unspecified)	20%	50%	85%
Oc1ccc(C2=NOC(c3cc4ccccc4nc3Cl)C2)cc1 (stereo unspecified)	20%	50%	85%
Clc1nc2ccccc2cc1C1CC(c2ccccc2)=NO1 (stereo unspecified)	20%	50%	85%
Cc1ccc(C2=NOC(c3cc4ccccc4nc3Cl)C2)cc1 (stereo unspecified)	20%	50%	85%
COc1ccc(C2=NOC(c3cc4ccccc4nc3Cl)C2)cc1 (stereo unspecified)	20%	50%	85%

The remaining lines, values ahead:

Activity (Nucleic Acid [1])	Activity (Nucleic Acid [2])	Activity (Nucleic Acid [3])	Structure (SMILES)
20%	50%	85%	O=[N+]([O-])c1ccc(C2=NOC(c3cc4ccccc4nc3Cl)C2)cc1 (stereo unspecified)
20%	50%	85%	Clc1nc2ccccc2cc1C1CC(c2ccc(Br)cc2)=NO1 (stereo unspecified)
